Results published in publication PMC5970367 (Chembiochem : a European journal of chemical biology, 2017).
Read-outs that look alike come from different tables or passages of the source.

Legend:
[1] = tested on: 5′-fluorescein labeled HCV SLIIb; details: pseudo Michaelis-Menten, fluorescence, cited from earlier work
[2] = tested on: 5′-fluorescein labeled HCV SLIIb; experiment: Reaction kinetics via fluorescence; assay type: biochemical, hepatitis C virus; details: pseudo Michaelis-Menten, catalytic efficiency
Method in brief: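 Copper–peptide complexes were formed at 1.1:1 peptide:Cu. Each complex was added to 333 nM 5′-fluorescein-SLIIb with 1 mM ascorbic acid and 1 mM H2O2 in 20 mM HEPES (pH 7.4, 100 mM NaCl) at 25 °C. Fluorescence loss was followed at ex 491/em 518 nm and converted to RNA concentration by a calibration curve. Initial velocities were plotted against catalyst concentration and fit to Michaelis–Menten to give KM and kcat. Values are the mean of ≥3 trials.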

[3] = tested on: fluorescein-labeled IRES SLIIb; experiment: Time-dependent MALDI-TOF mass spectrometry of SLIIb cleavage; assay type: biochemical, hepatitis C virus; details: for Initial Rate (%Overhang/min), 2′, 3′-cPO4: overhang 2′,3′-cyclic phosphates; for Initial Rate (%Overhang/min), 2′, 3′-cPO4 / Initial Rate (%Overhang/min), 3′-AL / Initial Rate (%Overhang/min), 3′-OH / Initial Rate (%Overhang/min), 3′-PO4 / Initial Rate (%Overhang/min), 3′-PGA / Initial Rate (%Overhang/min), 3′-PG / Initial Rate (%Overhang/min), 5′-AL / Initial Rate (%Overhang/min), 5′-GemDiol / Initial Rate (%Overhang/min), 5′-OH / Initial Rate (%Overhang/min), 5′-PO4 / Initial Rate (%Overhang/min), 5′-PPA: MALDI-TOF time dependence; for Initial Rate (%Overhang/min), 3′-AL: overhang 3′-aldehyde; for Initial Rate (%Overhang/min), 3′-OH: overhang 3′-hydroxyl; for Initial Rate (%Overhang/min), 3′-PO4: overhang 3′-phosphates; for Initial Rate (%Overhang/min), 3′-PGA: overhang 3′-phosphoglycaldehyde; for Initial Rate (%Overhang/min), 3′-PG: overhang 3′-phosphoglycolate; for Initial Rate (%Overhang/min), 5′-AL: overhang 5′-aldehyde; for Initial Rate (%Overhang/min), 5′-GemDiol: overhang 5′-geminal diol; for Initial Rate (%Overhang/min), 5′-OH: overhang 5′-hydroxyl; for Initial Rate (%Overhang/min), 5′-PO4: overhang 5′-phosphate; for Initial Rate (%Overhang/min), 5′-PPA: overhang 5′-phosphopropenal; for Relative Initial Rate (Normalized Intensity/min × 1000), position A6 / Relative Initial Rate (Normalized Intensity/min × 1000), position A15 / Relative Initial Rate (Normalized Intensity/min × 1000), position A19 / Relative Initial Rate (Normalized Intensity/min × 1000), position A27 / Relative Initial Rate (Normalized Intensity/min × 1000), position A30 / Relative Initial Rate (Normalized Intensity/min × 1000), position C10 / Relative Initial Rate (Normalized Intensity/min × 1000), position C33 / Relative Initial Rate (Normalized Intensity/min × 1000), position G5 / Relative Initial Rate (Normalized Intensity/min × 1000), position G9 / Relative Initial Rate (Normalized Intensity/min × 1000), position G11 / Relative Initial Rate (Normalized Intensity/min × 1000), position G28 / Relative Initial Rate (Normalized Intensity/min × 1000), position U12 / Relative Initial Rate (Normalized Intensity/min × 1000), position U14 / Relative Initial Rate (Normalized Intensity/min × 1000), position U25 / Relative Initial Rate (Normalized Intensity/min × 1000), position U26 / Relative Initial Rate (Normalized Intensity/min × 1000), position U29 / Relative Initial Rate (Normalized Intensity/min × 1000), position U31: 10 μM SLIIb, 10 μM copper-peptide
Method in brief: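 Reactions contained 10 μM Fl-SLIIb, 10 μM Cu–peptide, 1 mM ascorbate and 1 mM H2O2, and were sampled at 2–180 min. They were quenched on ice, C18-desalted, and analysed by negative-ion reflectron MALDI-TOF (HPA/ammonium citrate matrix, ≥1000 shots). Peaks with m/z >1500 and S/N >5 were assigned against expected product masses. Products were summed per overhang type and expressed as a fraction at each time point. Initial rate was taken from the linear region (first ~40 min).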

[4] = tested on: fluorescein-labelled SLIIb; experiment: Reaction rates monitored by agarose gel electrophoresis; assay type: biochemical, hepatitis C virus; details: addition of complex to SLIIb

Row | Substance | kcat/KM [2] [M⁻¹ s⁻¹] | Initial Rate (%Overhang/min), 2′, 3′-cPO4 [3] [%Overhang/min] | Initial Rate (%Overhang/min), 3′-AL [3] [%Overhang/min] | Initial Rate (%Overhang/min), 3′-OH [3] [%Overhang/min] | Initial Rate (%Overhang/min), 3′-PO4 [3] [%Overhang/min] | Initial Rate (%Overhang/min), 3′-PGA [3] [%Overhang/min] | Initial Rate (%Overhang/min), 3′-PG [3] [%Overhang/min] | Initial Rate (%Overhang/min), 5′-AL [3] [%Overhang/min] | Initial Rate (%Overhang/min), 5′-GemDiol [3] [%Overhang/min] | Initial Rate (%Overhang/min), 5′-OH [3] [%Overhang/min] | Initial Rate (%Overhang/min), 5′-PO4 [3] [%Overhang/min] | Initial Rate (%Overhang/min), 5′-PPA [3] [%Overhang/min] | Relative Initial Rate (Normalized Intensity/min × 1000), position A6 [3] | Relative Initial Rate (Normalized Intensity/min × 1000), position A15 [3] | Relative Initial Rate (Normalized Intensity/min × 1000), position A19 [3] | Relative Initial Rate (Normalized Intensity/min × 1000), position A27 [3] | Relative Initial Rate (Normalized Intensity/min × 1000), position A30 [3] | Relative Initial Rate (Normalized Intensity/min × 1000), position C10 [3] | Relative Initial Rate (Normalized Intensity/min × 1000), position C33 [3] | Relative Initial Rate (Normalized Intensity/min × 1000), position G5 [3] | further results
1 | GGHYrFK-Cu [1-Cu] |  |  |  |  |  |  |  |  |  |  |  |  |  |  |  |  |  |  |  |  | Km ([1]; ref 4b): 0.8 ± 0.1 µM; kcat ([1]; ref 4b): 0.00883 ± 0.00033 s⁻¹; kcat/KM ([1]; ref 4b): 11000 M⁻¹ s⁻¹
2 | GGhyrfk-Cu [2-Cu] |  |  |  |  |  |  |  |  |  |  |  |  |  |  |  |  |  |  |  |  | Km ([1]; ref 4d): 7.9 ± 1.2 µM; kcat ([1]; ref 4d): 0.00233 ± 0.00017 s⁻¹; kcat/KM ([1]; ref 4d): 300 M⁻¹ s⁻¹
3 | GGHYRFK-Cu [3-Cu] | 23.3 | 0.7 ± 0.3 | 0.8 ± 0.1 | 1.1 ± 0.5 | 0.4 ± 0.1 | 0.3 ± 0.1 | 0.2 ± 0.1 | 0.7 ± 0.1 | 0.3 ± 0.1 | 2.0 ± 0.6 | 0.4 ± 0.1 | 0.3 ± 0.1 | - ^a | - ^a | - ^a | - ^a | - ^a | - ^a | - ^a | - ^a | Relative Initial Rate (Normalized Intensity/min × 1000), position G9 [3]: 1.4 ± 0.3 Normalized Intensity/min × 1000; Relative Initial Rate (Normalized Intensity/min × 1000), position G11 [3]: - ^a; Relative Initial Rate (Normalized Intensity/min × 1000), position G28 [3]: 1.0 ± 0.5 Normalized Intensity/min × 1000; Relative Initial Rate (Normalized Intensity/min × 1000), position U12 [3]: 1.2 ± 0.7 Normalized Intensity/min × 1000; Relative Initial Rate (Normalized Intensity/min × 1000), position U14 [3]: 1.2 ± 0.1 Normalized Intensity/min × 1000; Relative Initial Rate (Normalized Intensity/min × 1000), position U25 [3]: - ^a; Relative Initial Rate (Normalized Intensity/min × 1000), position U26 [3]: - ^a; Relative Initial Rate (Normalized Intensity/min × 1000), position U29 [3]: - ^a; Relative Initial Rate (Normalized Intensity/min × 1000), position U31 [3]: - ^a
4 | GGHKRFK-Cu [11-Cu] | 367 |  |  |  |  |  |  |  |  |  |  |  |  |  |  |  |  |  |  |  | precipitation from solution on addition to SLIIb [4]: significant precipitation
5 | GGHYRAK-Cu [6-Cu] | 17 | 0.7 ± 0.1 | 0.8 ± 0.1 | 0.1 ± 0.1 | 0.7 ± 0.2 | 0.6 ± 0.1 | 1.2 ± 0.1 | 0.8 ± 0.1 | 0.9 ± 0.3 | 1.2 ± 0.3 | 1.2 ± 0.2 | 1.9 ± 0.1 | 1.7 ± 0.5 Normalized Intensity/min × 1000 | <1 Normalized Intensity/min × 1000 | - ^a | - ^a | 2.4 ± 0.3 Normalized Intensity/min × 1000 | - ^a | 1.4 ± 0.5 Normalized Intensity/min × 1000 | - ^a | Relative Initial Rate (Normalized Intensity/min × 1000), position G9 [3]: - ^a; Relative Initial Rate (Normalized Intensity/min × 1000), position G11 [3]: <1 Normalized Intensity/min × 1000; Relative Initial Rate (Normalized Intensity/min × 1000), position G28 [3]: 2.3 ± 1.6 Normalized Intensity/min × 1000; Relative Initial Rate (Normalized Intensity/min × 1000), position U12 [3]: - ^a; Relative Initial Rate (Normalized Intensity/min × 1000), position U14 [3]: <1 Normalized Intensity/min × 1000; Relative Initial Rate (Normalized Intensity/min × 1000), position U25 [3]: - ^a; Relative Initial Rate (Normalized Intensity/min × 1000), position U26 [3]: - ^a; Relative Initial Rate (Normalized Intensity/min × 1000), position U29 [3]: - ^a; Relative Initial Rate (Normalized Intensity/min × 1000), position U31 [3]: - ^a
